This passage reports IC50 results from ChEMBL document CHEMBL1123253, “Design and synthesis of a potent and specific renin inhibitor with a prolonged duration of action in vivo” (J Med Chem, 1986).

Non-standard residues stand in square brackets, D forms with d. Residues, ends and D or L forms follow the SMILES beside them. ξ: configuration not given here. *: point of attachment. Sta = CC(C)C[C@H](N)[C@@H](O)CC(=O)O; NMeH = CN[C@@H](Cc1c[nH]cn1)C(=O)O; NHCH2(2-pyridyl) = c1ccc(CN*)nc1; NMeF = CN[C@@H](Cc1ccccc1)C(=O)O; αMeF = C[C@](N)(Cc1ccccc1)C(=O)O; ξαMeF = CC(N)(Cc1ccccc1)C(=O)O; Boc = CC(C)(C)OC(=O)* Some results are limits rather than exact numbers.

As usually defined, the IC50 is the midpoint of a concentration-inhibition curve. The low end stands for inhibition by little substance, the high end for a need for much substance.

For one test, the target named is T1, Renin (Homo sapiens, UniProt P00797).
T1 sequence (P00797 whole entry): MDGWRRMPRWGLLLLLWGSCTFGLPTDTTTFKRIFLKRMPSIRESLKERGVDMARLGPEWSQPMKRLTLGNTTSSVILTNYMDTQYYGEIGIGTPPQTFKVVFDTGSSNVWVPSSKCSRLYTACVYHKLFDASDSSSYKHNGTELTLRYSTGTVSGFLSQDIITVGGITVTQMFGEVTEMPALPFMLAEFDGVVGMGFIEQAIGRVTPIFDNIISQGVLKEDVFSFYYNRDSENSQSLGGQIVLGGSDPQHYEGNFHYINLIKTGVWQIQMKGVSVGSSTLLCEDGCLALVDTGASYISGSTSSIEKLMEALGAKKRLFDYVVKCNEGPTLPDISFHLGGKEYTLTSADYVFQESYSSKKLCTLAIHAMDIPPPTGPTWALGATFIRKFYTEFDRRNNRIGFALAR
The test can be described thus: Inhibition of human plasma renin. It is filed as cell-free. In short, it runs like this: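 Lyophilized human plasma with 0.1% EDTA as renin source. Plasma is combined with phenylmethylsulfonyl fluoride, maleate buffer pH 6.0 and inhibitor in 1% Tween 80/water, then incubated 90 min at 37 °C. Angiotensin I measured by radioimmunoassay. Percent inhibition taken vs control tubes; IC50 estimated graphically from 3–4 concentrations on a semilog plot.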

Another test concerns the target T2, Cathepsin D (Bos taurus, UniProt P80209).
T2 sequence (P80209 whole entry): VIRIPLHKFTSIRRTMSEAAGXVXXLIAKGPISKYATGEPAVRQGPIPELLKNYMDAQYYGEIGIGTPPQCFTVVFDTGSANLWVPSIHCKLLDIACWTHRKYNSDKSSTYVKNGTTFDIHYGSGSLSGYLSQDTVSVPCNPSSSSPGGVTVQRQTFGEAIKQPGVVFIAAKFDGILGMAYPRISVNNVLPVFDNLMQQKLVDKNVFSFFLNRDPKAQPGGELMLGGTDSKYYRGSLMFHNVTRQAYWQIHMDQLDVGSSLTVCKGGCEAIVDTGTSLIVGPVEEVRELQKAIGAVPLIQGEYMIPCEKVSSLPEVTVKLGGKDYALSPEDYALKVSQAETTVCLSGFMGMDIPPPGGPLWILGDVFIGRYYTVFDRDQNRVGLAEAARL
The test can be described thus: Inhibition of bovine cathepsin D.

The next test deals with Pepsin A (Sus scrofa, UniProt P00791). The test can be described thus: Inhibition of porcine pepsin. In short, it runs like this:
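Porcine pepsin with porcine hemoglobin substrate in 0.02 M KCl-HCl buffer pH 2, with compounds dissolved in buffer. Incubation 25 min at 37 °C, then perchloric acid added and acid-soluble fraction absorbance read at 280 nm.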

Sequence of Pepsin A (P00791 whole entry): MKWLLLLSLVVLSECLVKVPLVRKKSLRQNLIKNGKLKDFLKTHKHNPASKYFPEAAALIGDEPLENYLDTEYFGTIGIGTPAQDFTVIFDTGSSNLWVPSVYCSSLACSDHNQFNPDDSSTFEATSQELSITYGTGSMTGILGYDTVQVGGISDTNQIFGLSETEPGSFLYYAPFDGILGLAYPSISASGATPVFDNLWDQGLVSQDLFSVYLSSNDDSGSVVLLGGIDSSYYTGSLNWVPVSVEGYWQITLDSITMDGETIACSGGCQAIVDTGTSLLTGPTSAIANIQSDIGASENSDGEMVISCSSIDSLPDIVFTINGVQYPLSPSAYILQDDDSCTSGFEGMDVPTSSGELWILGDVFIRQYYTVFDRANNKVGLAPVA

The compound `CCC(C)C(NC(=O)CC(O)C(CC(C)C)NC(=O)C(Cc1cnc[nH]1)N(C)C(=O)C(Cc1ccccc1)NC(=O)OC(C)(C)C)C(=O)NCc1ccccn1` (stereo not drawn) had a concentration for half-maximal inhibition (IC50) against Renin of 120 nM.

As to `CC[C@H](C)[C@H](NC(=O)C[C@H](O)[C@H](CC(C)C)NC(=O)[C@H](Cc1ccccc1)NC(=O)C(C)(Cc1ccccc1)NC(=O)OC(C)(C)C)C(=O)NCc1ccccn1` (stereo partly drawn) (Boc-[ξαMeF]F[Sta]I-{NHCH2(2-pyridyl)}), on Renin, the IC50 turned out to be 6800 nM. Same read-out and setting: with `CC[C@H](C)[C@H](NC(=O)C[C@H](O)[C@H](CC(C)C)NC(=O)[C@H](Cc1c[nH]cn1)N(C)C(=O)[C@H](Cc1ccccc1)NC(=O)[C@@H]1CCCN1C(=O)OC(C)(C)C)C(=O)NCc1ccccn1` (Boc-PF[NMeH][Sta]I-{NHCH2(2-pyridyl)}) the figure was 190 nM; with `CC[C@H](C)[C@H](NC(=O)C[C@H](O)[C@H](CC(C)C)NC(=O)[C@H](Cc1ccccc1)NC(=O)[C@H](Cc1ccccc1)NC(=O)OC(C)(C)C)C(=O)NCc1ccccn1` (Boc-FF[Sta]I-{NHCH2(2-pyridyl)}), 24 nM. As for `CC[C@H](C)[C@H](NC(=O)C[C@H](O)[C@H](CC(C)C)NC(=O)[C@H](Cc1ccccc1)N(C)C(=O)[C@H](Cc1ccccc1)NC(=O)OC(C)(C)C)C(=O)NCc1ccccn1` (Boc-F[NMeF][Sta]I-{NHCH2(2-pyridyl)}), at Renin, the IC50 turned out to be 100 nM.

`CC[C@H](C)[C@H](NC(=O)C[C@H](O)[C@H](CC(C)C)NC(=O)[C@](C)(Cc1ccccc1)NC(=O)[C@H](Cc1ccccc1)NC(=O)OC(C)(C)C)C(=O)NCc1ccccn1` (Boc-F[αMeF][Sta]I-{NHCH2(2-pyridyl)}) gave a concentration for half-maximal inhibition (IC50) against Renin of more than 10000 nM.

`CC[C@H](C)[C@H](NC(=O)[C@@H](C[C@H](O)[C@H](CC(C)C)NC(=O)[C@H](Cc1c[nH]cn1)N(C)C(=O)[C@H](Cc1ccccc1)NC(=O)OC(C)(C)C)C(C)C)C(=O)NCc1ccccn1`: the half-maximal inhibitory concentration (IC50) against Renin stood at 0.65 nM. As for `CC[C@H](C)[C@H](NC(=O)[C@@H](C[C@H](O)[C@H](CC(C)C)NC(=O)[C@H](Cc1c[nH]cn1)N(C)C(=O)[C@H](Cc1ccccc1)NC(=O)[C@@H]1CCCN1C(=O)OC(C)(C)C)C(C)C)C(=O)NCc1ccccn1`, the results for the IC50 on Cathepsin D and against Pepsin A were 6300 nM and 6800 nM, respectively. In turn, `CC[C@H](C)[C@H](NC(=O)[C@@H](NC[C@H](CC(C)C)NC(=O)[C@H](Cc1c[nH]cn1)N(C)C(=O)[C@H](Cc1ccccc1)NC(=O)OC(C)(C)C)C(C)C)C(=O)NCc1ccccn1` had an IC50 on Renin of 450 nM.

Consider `CC[C@H](C)[C@H](NC(=O)C[C@H](O)[C@H](CC(C)C)NC(=O)[C@H](Cc1c[nH]cn1)NC(=O)[C@H](Cc1ccccc1)N(C)C(=O)OC(C)(C)C)C(=O)NCc1ccccn1` (Boc-[NMeF]H[Sta]I-{NHCH2(2-pyridyl)}), for which, on Renin, half-maximal inhibition (IC50) required 720 nM. Compound `CC[C@H](C)[C@H](NC(=O)C[C@H](O)[C@H](CC(C)C)NC(=O)[C@H](Cc1ccccc1)NC(=O)[C@H](Cc1ccccc1)N(C)C(=O)OC(C)(C)C)C(=O)NCc1ccccn1` (Boc-[NMeF]F[Sta]I-{NHCH2(2-pyridyl)}) returned an IC50 on Renin of 340 nM. The compound `CC[C@H](C)[C@H](NC(=O)[C@@H](NC[C@H](CC(C)C)NC(=O)[C@H](Cc1c[nH]cn1)N(C)C(=O)[C@H](Cc1ccccc1)NC(=O)[C@@H]1CCCN1C(=O)OC(C)(C)C)C(C)C)C(=O)NCc1ccccn1` came in with a half-maximal inhibitory concentration (IC50) at Renin of 68 nM.
